In ChEMBL document CHEMBL4130456 (ACS Med Chem Lett, 2017):
Calls of active or inactive are those of the source. The calls are words filed in the database; no cut-off is given here.

Tests used:
[1] = Protein binding in dog plasma; type: ADME, cell-free, Canis lupus familiaris; conditions: read-out: PPB
[2] = target: Phosphatidylinositol 4,5-bisphosphate 3-kinase catalytic subunit gamma isoform (Homo sapiens, UniProt P48736); experiment: Inhibition of PI3Kgamma (unknown origin) using phosphatidyl inositol as substrate measured after 30 mins by Alexa Fluor647-labelled ADP tracer based TR-FRET assay
Chain of Phosphatidylinositol 4,5-bisphosphate 3-kinase catalytic subunit gamma isoform (P48736 whole entry, canonical isoform): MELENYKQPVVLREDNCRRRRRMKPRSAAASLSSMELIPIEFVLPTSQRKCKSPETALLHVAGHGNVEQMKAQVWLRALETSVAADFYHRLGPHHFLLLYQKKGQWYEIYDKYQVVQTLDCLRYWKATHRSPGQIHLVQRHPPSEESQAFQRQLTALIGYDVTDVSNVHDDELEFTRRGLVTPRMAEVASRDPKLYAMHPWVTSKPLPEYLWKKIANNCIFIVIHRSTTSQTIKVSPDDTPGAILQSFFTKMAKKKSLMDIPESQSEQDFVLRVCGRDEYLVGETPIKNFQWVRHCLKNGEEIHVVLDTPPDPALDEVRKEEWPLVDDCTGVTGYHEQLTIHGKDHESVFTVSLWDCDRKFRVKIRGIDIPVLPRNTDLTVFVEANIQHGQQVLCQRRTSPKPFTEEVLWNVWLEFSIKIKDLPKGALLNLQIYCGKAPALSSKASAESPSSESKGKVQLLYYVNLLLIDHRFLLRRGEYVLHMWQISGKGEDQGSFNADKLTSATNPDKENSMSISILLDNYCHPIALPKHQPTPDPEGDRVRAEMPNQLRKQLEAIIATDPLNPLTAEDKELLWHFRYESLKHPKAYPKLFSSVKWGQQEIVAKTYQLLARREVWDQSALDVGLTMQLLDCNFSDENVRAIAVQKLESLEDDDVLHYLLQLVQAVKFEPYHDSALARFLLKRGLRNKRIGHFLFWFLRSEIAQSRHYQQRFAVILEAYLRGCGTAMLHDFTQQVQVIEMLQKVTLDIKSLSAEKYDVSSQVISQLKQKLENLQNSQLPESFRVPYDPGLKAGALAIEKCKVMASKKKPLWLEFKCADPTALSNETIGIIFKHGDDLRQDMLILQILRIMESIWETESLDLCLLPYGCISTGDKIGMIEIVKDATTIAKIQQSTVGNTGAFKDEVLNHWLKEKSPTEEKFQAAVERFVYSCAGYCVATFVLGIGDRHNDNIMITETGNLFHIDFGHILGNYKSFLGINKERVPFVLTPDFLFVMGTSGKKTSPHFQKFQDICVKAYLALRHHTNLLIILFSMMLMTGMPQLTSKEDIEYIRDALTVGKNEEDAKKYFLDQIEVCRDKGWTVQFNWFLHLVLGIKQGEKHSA

[3] = system: Rattus norvegicus; experiment: Dose normalized Cmax in Sprague-Dawley rat at 3 mg/kg, po by RP-HPLC analysis; type: ADME, organism-based; conditions: in vivo
[4] = target: Phosphatidylinositol 3-kinase catalytic subunit type 3 (Homo sapiens, UniProt Q8NEB9); experiment: Inhibition of Vps34 (unknown origin) using phosphatidyl inositol/n-Octyl-glucoside as substrate measured after 30 mins by KinaseGlo assay
Chain of Phosphatidylinositol 3-kinase catalytic subunit type 3 (Q8NEB9 whole entry): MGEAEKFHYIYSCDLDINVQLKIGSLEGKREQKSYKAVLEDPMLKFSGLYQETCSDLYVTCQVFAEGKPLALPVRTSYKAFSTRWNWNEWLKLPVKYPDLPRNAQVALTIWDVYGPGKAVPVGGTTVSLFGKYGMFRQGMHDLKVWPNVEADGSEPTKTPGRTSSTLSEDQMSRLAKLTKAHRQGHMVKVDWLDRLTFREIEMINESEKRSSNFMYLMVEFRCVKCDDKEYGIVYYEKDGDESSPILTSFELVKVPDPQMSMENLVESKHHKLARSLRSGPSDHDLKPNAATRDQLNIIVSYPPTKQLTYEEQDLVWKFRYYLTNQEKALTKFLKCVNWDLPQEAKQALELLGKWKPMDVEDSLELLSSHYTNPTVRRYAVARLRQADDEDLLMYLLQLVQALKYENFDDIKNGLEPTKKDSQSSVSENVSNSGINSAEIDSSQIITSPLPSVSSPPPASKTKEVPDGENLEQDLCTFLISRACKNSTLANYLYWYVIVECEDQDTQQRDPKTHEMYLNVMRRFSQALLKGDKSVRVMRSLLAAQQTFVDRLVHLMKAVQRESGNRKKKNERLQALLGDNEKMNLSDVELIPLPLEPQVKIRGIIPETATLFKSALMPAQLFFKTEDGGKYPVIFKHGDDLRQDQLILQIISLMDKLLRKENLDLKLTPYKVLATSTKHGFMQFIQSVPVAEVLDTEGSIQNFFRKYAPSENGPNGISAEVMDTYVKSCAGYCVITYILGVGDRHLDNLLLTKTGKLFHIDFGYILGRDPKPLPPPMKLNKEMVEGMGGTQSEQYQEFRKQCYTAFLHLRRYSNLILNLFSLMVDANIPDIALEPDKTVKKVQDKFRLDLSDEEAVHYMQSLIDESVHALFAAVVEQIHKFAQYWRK

[5] = Terminal half life in Sprague-Dawley rat at 1 mg/kg, iv by RP-HPLC analysis; type: ADME, organism-based; conditions: in vivo, read-out: beta t1/2 (converted)
[6] = Inhibition of PI3Kdelta in 50% rat blood assessed as reduction in anti-IgM stimulated AKT phosphorylation at ser473 residue pretreated for 1.5 hr followed by anti-IgM stimulation after 10 mins by flow cytometric analysis
Outline: (§1)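 Rat 50% whole blood; B cells stimulated with anti-IgM/IL-4; readouts pAKT or CD86.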

[7] = Tmax in Beagle dog at 0.3 mg/kg, po by RP-HPLC analysis; type: ADME, organism-based, Canis lupus familiaris; conditions: in vivo
[8] = target: Phosphatidylinositol 4,5-bisphosphate 3-kinase catalytic subunit beta isoform (Homo sapiens, UniProt P42338); experiment: Inhibition of recombinant human myristoylated PI3Kbeta catalytic domain expressed in Rat1 cells assessed as reduction in Akt phosphorylation at […] residue after 1 hr by alpha screen Surefire assay; type: cell-based
Chain of Phosphatidylinositol 4,5-bisphosphate 3-kinase catalytic subunit beta isoform (P42338 whole entry, the tested form may be a part, canonical isoform): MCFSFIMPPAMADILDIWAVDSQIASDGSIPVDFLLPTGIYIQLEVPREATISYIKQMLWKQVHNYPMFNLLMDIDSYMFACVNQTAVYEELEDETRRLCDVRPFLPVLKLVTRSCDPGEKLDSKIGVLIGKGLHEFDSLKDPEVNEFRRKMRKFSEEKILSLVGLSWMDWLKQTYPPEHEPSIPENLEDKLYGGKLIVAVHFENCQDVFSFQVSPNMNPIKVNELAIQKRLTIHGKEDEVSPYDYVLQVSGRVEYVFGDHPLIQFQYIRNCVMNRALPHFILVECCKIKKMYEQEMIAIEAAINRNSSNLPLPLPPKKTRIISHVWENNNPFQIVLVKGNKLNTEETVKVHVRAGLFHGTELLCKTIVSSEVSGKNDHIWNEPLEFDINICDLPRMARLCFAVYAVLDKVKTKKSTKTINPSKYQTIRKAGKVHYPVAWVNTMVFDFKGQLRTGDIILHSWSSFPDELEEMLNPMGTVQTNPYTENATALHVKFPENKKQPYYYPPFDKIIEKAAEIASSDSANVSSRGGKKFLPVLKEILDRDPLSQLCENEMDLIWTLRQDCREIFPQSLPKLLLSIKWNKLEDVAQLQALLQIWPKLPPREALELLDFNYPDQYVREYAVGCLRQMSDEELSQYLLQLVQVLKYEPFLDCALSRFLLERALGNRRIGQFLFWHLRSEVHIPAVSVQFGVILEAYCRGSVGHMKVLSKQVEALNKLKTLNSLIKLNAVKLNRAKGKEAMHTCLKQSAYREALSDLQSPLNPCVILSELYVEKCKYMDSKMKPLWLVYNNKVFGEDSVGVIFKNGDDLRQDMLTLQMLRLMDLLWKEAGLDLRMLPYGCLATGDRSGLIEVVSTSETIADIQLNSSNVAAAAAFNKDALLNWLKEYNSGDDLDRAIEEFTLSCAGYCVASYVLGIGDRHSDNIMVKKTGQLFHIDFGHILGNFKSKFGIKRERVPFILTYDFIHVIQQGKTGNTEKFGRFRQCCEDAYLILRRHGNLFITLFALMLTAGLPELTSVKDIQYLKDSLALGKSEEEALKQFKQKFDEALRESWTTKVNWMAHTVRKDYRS

[9] = system: Rattus norvegicus; experiment: Antiarthritic activity in Lewis rat type-2 collagen-induced arthritis model assessed as reduction in paw swelling at 10 mg/kg, po bid administered after disease onset for 40 days starting from 14 days post type-2 collagen-induction measured 3 times a week up to 41 days; type: functional, organism-based
Outline: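 Rat collagen-induced arthritis, therapeutic regimen: dosing begins once marked paw swelling is present, 10 mg/kg b.i.d.; readout is paw swelling.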

[10] = Oral bioavailability in cynomolgus monkey at 0.3 mg/kg by RP-HPLC analysis; type: ADME, organism-based, Macaca fascicularis; conditions: in vivo
[11] = Clearance in Sprague-Dawley rat at 1 mg/kg, iv by RP-HPLC analysis; type: ADME, organism-based; conditions: in vivo
[12] = Volume of distribution at steady state in cynomolgus monkey at 0.1 mg/kg, iv by RP-HPLC analysis; type: ADME, organism-based, Macaca fascicularis; conditions: in vivo, read-out: Vdss
[13] = system: Mus musculus; experiment: Antiinflammatory activity in po dosed C57BL/6J mouse ozone-induced lung inflammation model assessed as reduction in macrophage numbers in bronchoalveolar lavage pretreated for 1 hr followed by ozone exposure for 4 hrs and subsequent redosing measured after 24 hrs by Diff-quick staining based assay; type: functional
Outline: (§2)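 Mouse ozone-induced lung inflammation. Inflammatory cells are counted in bronchoalveolar lavage (neutrophils, macrophages) across several doses. ED50 is derived from the dose–response.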

[14] = Clearance in cynomolgus monkey at 0.1 mg/kg, iv by RP-HPLC analysis; type: ADME, organism-based, Macaca fascicularis; conditions: in vivo
[15] = system: Rattus norvegicus; experiment: Antiarthritic activity in Lewis rat type-2 collagen-induced arthritis model assessed as reduction in IgG antibodies at 10 mg/kg, po bid administered after disease onset for 40 days starting from 14 days post type-2 collagen-induction measured on day 41 by ELISA; type: functional, organism-based
Outline: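 Rat collagen-induced arthritis, therapeutic regimen: dosing begins once marked paw swelling is present, 10 mg/kg b.i.d.; readout is established anti-rat collagen autoantibody response.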

[16] = Tmax in Sprague-Dawley rat at 3 mg/kg, po by RP-HPLC analysis; type: ADME, organism-based; conditions: in vivo
[17] = Protein binding in Lewis rat plasma; type: ADME, cell-free; conditions: read-out: PPB (converted)
[18] = target: DNA-dependent protein kinase catalytic subunit (Homo sapiens, UniProt P78527); experiment: Inhibition of DNA-PK (unknown origin) using peptide substrate assessed as reduction in incorporation of radioactive 33p into substrate by liquid scintillation counting method
[19] = Inhibition of PI3Kdelta in 50% rat blood assessed as reduction in anti-IgM stimulated CD86 expression pretreated for 1 hr followed by anti-IgM stimulation after 24 hrs by flow cytometric analysis; outline: as §1
[20] = Lipophilicity, log P of the compound by artificial membrane based assay; type: physicochemical
[21] = system: Rattus norvegicus; experiment: Antiarthritic activity in Lewis rat type-2 collagen-induced arthritis model assessed as reduction in paw swelling at 3 to 10 mg/kg, po bid administered prior to disease onset for 19 days starting from 5 days post type-2 collagen-induction measured 3 times a week measured up to 19 days; type: functional, organism-based
Outline: (§3)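 Rat collagen-induced arthritis, prophylactic regimen: dosing starts before disease onset, b.i.d. Readouts are anti-rat collagen antibodies, paw swelling, and histology (inflammatory cell infiltration, proteoglycan loss, joint erosion).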

[22] = target: Ribosomal protein S6 kinase alpha-5 (Homo sapiens) (UniProt O75582); experiment: Inhibition of wild-type human partial length RPS6KA5 expressed in bacterial expression system at 10 uM by Kinomescan method relative to control
Chain of Ribosomal protein S6 kinase alpha-5 (Homo sapiens) (O75582 whole entry, looked up): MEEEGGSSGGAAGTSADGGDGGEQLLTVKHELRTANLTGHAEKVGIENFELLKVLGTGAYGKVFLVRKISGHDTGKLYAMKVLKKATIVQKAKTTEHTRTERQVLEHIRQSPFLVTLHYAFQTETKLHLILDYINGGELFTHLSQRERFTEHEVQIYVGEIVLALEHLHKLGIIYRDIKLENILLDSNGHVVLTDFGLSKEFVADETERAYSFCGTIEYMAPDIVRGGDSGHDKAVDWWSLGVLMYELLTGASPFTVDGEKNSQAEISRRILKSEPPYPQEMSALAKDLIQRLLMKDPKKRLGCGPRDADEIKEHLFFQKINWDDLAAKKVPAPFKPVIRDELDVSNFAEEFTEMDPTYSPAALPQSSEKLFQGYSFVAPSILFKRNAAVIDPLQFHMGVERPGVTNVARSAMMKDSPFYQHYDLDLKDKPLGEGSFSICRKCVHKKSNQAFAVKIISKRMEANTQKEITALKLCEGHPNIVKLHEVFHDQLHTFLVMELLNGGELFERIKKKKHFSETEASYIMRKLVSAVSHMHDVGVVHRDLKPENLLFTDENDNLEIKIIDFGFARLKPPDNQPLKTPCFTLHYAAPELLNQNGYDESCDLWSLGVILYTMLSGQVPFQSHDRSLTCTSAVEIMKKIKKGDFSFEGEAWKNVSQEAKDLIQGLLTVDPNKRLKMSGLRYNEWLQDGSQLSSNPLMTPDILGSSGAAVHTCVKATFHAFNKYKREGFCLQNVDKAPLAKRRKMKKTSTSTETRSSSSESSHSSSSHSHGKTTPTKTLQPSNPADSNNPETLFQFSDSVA

[23] = system: Cynomolgus monkey; experiment: Dose normalized AUC in cynomolgus monkey at 0.1 mg/kg, iv by RP-HPLC analysis; type: ADME, organism-based, Macaca fascicularis; conditions: in vivo
[24] = system: Mus musculus; experiment: Antiinflammatory activity in po dosed C57BL/6J mouse ozone-induced lung inflammation model assessed as reduction in neutrophil numbers in bronchoalveolar lavage pretreated for 1 hr followed by ozone exposure for 4 hrs and subsequent redosing measured after 24 hrs by Diff-quick staining based assay; type: functional; outline: as §2
[25] = system: Rattus norvegicus; experiment: Antiarthritic activity in Lewis rat type-2 collagen-induced arthritis model assessed as reduction in inflammatory cell infiltration at 3 to 10 mg/kg, po bid administered prior to disease onset for 19 days starting from 5 days post type-2 collagen-induction measured post last dose by giemsa/safranin O staining based histopathological analysis; type: functional, organism-based; outline: as §3
[26] = Volume of distribution at steady state in Sprague-Dawley rat at 1 mg/kg, iv by RP-HPLC analysis; type: ADME, organism-based; conditions: in vivo, read-out: Vdss

SMILES: CCC(=O)N1CC[C@H](Nc2ncnc3c2CN(c2cnc(OC)c(C(F)(F)F)c2)CC3)C1 [LENIOLISIB]
- fraction unbound [1]: < 0.01
- IC50 [2]: 2.23 µM
- Cmax/dose [3]: 0.391 µM
- IC50 [4]: > 9.1 µM
- half-life [5]: 108 min
- IC50 [6]: 0.15 µM
- Tmax [7]: 42 min
- IC50 [8]: 2.25 µM
- Activity [9]: Active
- bioavailability [10]: 13%
- clearance [11]: 1.68 L/h/kg
- Vd [12]: 0.6 L/kg
- Activity [13]: Dose-dependent effect
- ED50 [13]: 40 mg/kg
- clearance [14]: 1.02 L/h/kg
- Activity [15]: Active
- Tmax [16]: 24 min
- fraction unbound [17]: 0.06
- IC50 [18]: 0.88 µM
- IC50 [19]: 0.099 µM
- logP [20]: 3.2
- Activity [21]: Active
- inhibition [22]: 76%
- AUC/dose [23]: 2250 nM·h
- Activity [24]: Dose-dependent effect
- ED50 [24]: 16 mg/kg
- Activity [25]: Active
- Vd [26]: 3.1 L/kg
